This passage reports IC50, EC50 and Activity results from ChEMBL document CHEMBL1138222, “9-Benzylidene-naphtho[2,3-b]thiophen-4-ones as novel antimicrotubule agents-synthesis, antiproliferative activity, and inhibition of tubulin polymerization” (J Med Chem, 2006).

One assay concerns K562. The experiment in a line: Antiproliferative activity against human K562 cell line. Format: functional, cell-based.
For another assay, the target named is Tubulin (Sus scrofa, UniProt P02554+P02550). Description: Inhibition of tubulin polymerization in porcine brain.
The nature of assay [1]: Cell cycle arrest in KB/HeLa cells by accumulation at G2/M phase. Format: functional, cell-based. The following applies: Homo sapiens. In short, it runs like this:
(§1)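 Subconfluent KB/HeLa cells were treated with a concentration series for 24 h at 37 °C, then detached and fixed in 70% ethanol. DNA was stained with propidium iodide alongside RNase digestion and measured by flow cytometry. Phase fractions came from cell-cycle modelling software, and IC50 from nonlinear regression.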

Assay [2] in a line: Cell cycle arrest in KB/HeLa cells by accumulation at S phase at 100 nM. It counts as functional, cell-based. The following applies: Homo sapiens. The method, boiled down:
as §1

Assay [3] in a line: Cell cycle arrest in KB/HeLa cells by accumulation at G2/M phase at 10 nM. It counts as functional, cell-based. The following applies: Homo sapiens. In short, it runs like this: as §1
In assay [4] the test system is L1210. The experiment in a line: Antiproliferative activity against L1210 VCR cells by XTT assay after 48 hrs. The following applies: Mus musculus, L1210, 48 h. It counts as functional, cell-based. The method, boiled down: (§2)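 Tumour cell lines were seeded at 1 × 10^3 to 8 × 10^4 cells/well for logarithmic growth and exposed to a concentration series for 48 h. Proliferation was read as cellular metabolic activity by XTT. IC50 came from dose-response curves by nonlinear regression, with at least two replicates.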
Background: Formazan colour is commonly taken as a measure of viable cells.

Assay [5] can be described thus: Cell cycle arrest in KB/HeLa cells by accumulation at G1 phase at 100 nM. It counts as functional, cell-based. The following applies: Homo sapiens. In short, it runs like this: as §1
Another assay can be described thus: cells. Conditions: Rattus norvegicus, LT12, 48 h.
The nature of assay [6]: Cell cycle arrest in KB/HeLa cells by accumulation at G2/M phase at 316 nM. It counts as functional, cell-based. The following applies: Homo sapiens. The method, boiled down: as §1
Assay [7] can be described thus: Cell cycle arrest in KB/HeLa cells by accumulation at S phase at 1 nM. The following applies: Homo sapiens. Format: functional, cell-based. In short, it runs like this:
as §1

Assay [8] can be described thus: Cell cycle arrest in KB/HeLa cells by accumulation at S phase at 31.6 nM. It counts as functional, cell-based. Conditions: Homo sapiens. The method, boiled down:
as §1

Assay [9] is described as follows: Cell cycle arrest in KB/HeLa cells by accumulation at G1 phase at 3.16 nM. Conditions: Homo sapiens. It counts as functional, cell-based. In short, it runs like this:
as §1

Assay [10] can be described thus: Cell cycle arrest in KB/HeLa cells by accumulation at G1 phase at 316 nM. It counts as functional, cell-based. Conditions: Homo sapiens. In short, it runs like this: as §1
A short description of assay [11]: Cell cycle arrest in KB/HeLa cells by accumulation at S phase at 10 nM. Format: functional, cell-based. The following applies: Homo sapiens. In short, it runs like this:
as §1

The next assay deals with MDR. The experiment in a line: Antiproliferative activity against LT12 MDR cells by XTT assay after 48 hrs. It counts as functional, cell-based. Conditions: Rattus norvegicus. The method, boiled down: as §2
Assay [12] can be described thus: Cell cycle arrest in KB/HeLa cells by accumulation at G2/M phase at 31.6 nM. It counts as functional, cell-based. The following applies: Homo sapiens. In short, it runs like this:
as §1

A short description of assay [13]: Cell cycle arrest in KB/HeLa cells by accumulation at G2/M phase at 100 nM. Format: functional, cell-based. Conditions: Homo sapiens. The method, boiled down: as §1
Another assay deals with RKO. The experiment in a line: Antiproliferative activity against RKO cells with ectopic-induced p27kip1-expression by XTT assay after 48 hrs. Format: functional, cell-based. Conditions: Homo sapiens. In short, it runs like this:
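RKO colon adenocarcinoma cells carry an ecdysone-inducible p27kip1 vector. On day 1 they were plated with 3 µM ponasterone A (induced, 2 × 10^4 cells/well) or without it (not induced, 6 × 10^3 cells/well) and held 24 h at 37 °C. Compound or DMSO control was then added for 48 h at 37 °C, followed by a standard XTT read-out.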

For assay [14], the system named is P388. The experiment in a line: Antiproliferative activity against P388 ADR cells by XTT assay after 48 hrs. The following applies: Mus musculus, P388, 48 h. It counts as functional, cell-based. In short, it runs like this:
as §2

Assay [15] in a line: Cell cycle arrest in KB/HeLa cells by accumulation at G2/M phase at 1 nM. Format: functional, cell-based. The following applies: Homo sapiens. In short, it runs like this: as §1
Assay [16] has as its system P388. The experiment in a line: Antiproliferative activity against P388 cells by XTT assay after 48 hrs. Format: functional, cell-based. The following applies: Mus musculus, P388, 48 h. In short, it runs like this: as §2
A short description of assay [17]: Cell cycle arrest in KB/HeLa cells by accumulation at S phase at 316 nM. It counts as functional, cell-based. The following applies: Homo sapiens. The method, boiled down:
as §1

The nature of assay [18]: Cell cycle arrest in KB/HeLa cells by accumulation at G1 phase at 1 nM. Format: functional, cell-based. Conditions: Homo sapiens. The method, boiled down:
as §1

Assay [19] in a line: Antiproliferative activity against KB/HeLa cells by XTT assay after 48 hrs. Conditions: Homo sapiens. Format: functional, cell-based. In short, it runs like this:
as §2

The subject of assay [20] is L1210. The experiment in a line: Antiproliferative activity against L1210 cells by XTT assay after 48 hrs. Format: functional, cell-based. The following applies: Mus musculus, L1210, 48 h. In short, it runs like this:
as §2

A short description of assay [21]: Cell cycle arrest in KB/HeLa cells by accumulation at G1 phase at 31.6 nM. It counts as functional, cell-based. Conditions: Homo sapiens. The method, boiled down:
as §1

Assay [22] is described as follows: Cell cycle arrest in KB/HeLa cells by accumulation at G2/M phase at 3.16 nM. The following applies: Homo sapiens. Format: functional, cell-based.
Assay [23] can be described thus: Cell cycle arrest in KB/HeLa cells by accumulation at S phase at 3.16 nM. Format: functional, cell-based. Conditions: Homo sapiens. In short, it runs like this: as §1
A short description of assay [24]: Cell cycle arrest in KB/HeLa cells by accumulation at G1 phase at 10 nM. It counts as functional, cell-based. The following applies: Homo sapiens. The method, boiled down: as §1

What is called IC50 is the concentration at which inhibition is half-maximal. `COc1ccc(/C=C2/c3ccccc3C(=O)c3ccsc32)cc1OC`: in the assay on K562, inhibition was half-maximal at 320 nM (IC50).
For `COc1ccc(/C=C2/c3ccccc3C(=O)c3ccsc32)cc1`, the IC50 came out at 3300 nM against Tubulin and 440 nM in the assay on K562.
Broadly, the EC50 is the concentration needed to bring the measured effect to its halfway point. The molecule `COC(=O)Nc1nc2cc(C(=O)c3cccs3)ccc2[nH]1` [NOCODAZOLE] returned an EC50 in [1] of 91 nM. Also, the Activity in [2] was determined as 26.1%; in assay [3], 10%; in assay [5], 22.3%; in assay [6] it was 93.2%; in assay [7] it was 23.6%; in assay [8] it was 25.7%. The Activity in assay [9] amounted to 64.6%; in [10], 0.9%; in assay [11] it was 25.7%; in assay [12] it was 9.9%; in [13] it was 51.4%; in [15], 11.1%. Further, the Activity was 6% in [17]; 65.2% in [18]; 64.4% in assay [21]; 10.6% in assay [22]; 24.8% in assay [23]; 64.2% in [24]. For the same molecule, the IC50 in the assay on L1210 [4] is 90 nM; in “cells” it was 40 nM; with MDR, 70 nM; in the assay on RKO, greater than 10000 nM; in the assay on P388 [14], 170 nM; in the assay with P388 [16], 80 nM. For the same molecule, the IC50 was determined as 140 nM in assay [19] and 50 nM with L1210 [20].
As to `COc1ccc(COc2c3ccccc3cc3sccc23)cc1OC`, the IC50 against Tubulin came out at 3980 nM; in the assay on K562, 900 nM.
Take `COc1cc(/C=C2/c3ccccc3C(=O)c3ccsc32)cc(OC)c1OC`: the values for the IC50 against Tubulin and in the assay on K562 were 7400 nM and 600 nM, respectively.
With `c1ccc(COc2c3ccccc3cc3sccc23)cc1`, the IC50 in the assay on K562 is 2380 nM.
Regarding `COc1ccc(/C=C2/c3ccccc3C(=O)c3ccsc32)cc1O`, the values for the 50% inhibitory concentration (IC50) at Tubulin and in the assay with K562 were 1400 nM and 230 nM, respectively.
In the case of `COc1ccc(C(=O)Oc2c3ccccc3cc3sccc23)cc1`, the concentration for half-maximal inhibition (IC50) on Tubulin was greater than 10000 nM; in the assay on K562, greater than 90000 nM.
For `Cn1cc(/C=C2/c3ccccc3C(=O)c3ccsc32)c2ccccc21`, the IC50 in the assay on K562 stood at 250 nM.
`COc1ccc(CC(=O)Oc2c3ccccc3cc3sccc23)cc1`: the IC50 is greater than 10000 nM against Tubulin and 15000 nM in the assay on K562.
`O=C1c2ccccc2/C(=C/c2ccc(O)c(O)c2)c2sccc21` came in with an IC50 in the assay on K562 of 270 nM.
On to `O=C1c2ccccc2/C(=C/c2c[nH]c3ccccc23)c2sccc21`, for which the IC50 at Tubulin was 2800 nM; in the assay with K562 it was 720 nM.
For `O=C1c2ccccc2/C(=C/c2ccc(O)cc2)c2sccc21`, half-maximal inhibition with K562 (IC50) required 810 nM.
Turning to `O=C1c2ccccc2/C(=C/c2cccs2)c2sccc21`, the IC50 on Tubulin was determined as 1340 nM; in the assay with K562, 390 nM.
`CC(=O)O[C@H]1C(=O)[C@@]2(C)[C@H]([C@H](OC(=O)c3ccccc3)[C@]3(O)C[C@H](OC(=O)[C@H](O)[C@@H](NC(=O)c4ccccc4)c4ccccc4)C(C)=C1C3(C)C)[C@]1(OC(C)=O)CO[C@@H]1C[C@@H]2O` [PACLITAXEL] returned an EC50 in assay [1] of 49 nM. For the same molecule, the Activity in [2] turned out to be 11%; in [3] it was 8.5%; in assay [5] it was 1.2%; in assay [6], 90.8%; in assay [7], 26.7%; in assay [8], 49.9%. Besides, the Activity in assay [9] was 63.6%; in assay [10], 0.3%; in assay [11], 26.6%; in [12], 19%; in assay [13] it was 87.8%; in [15] it was 10.1%. The Activity in assay [17] turned out to be 8.9%; in [18] it was 63.2%; in assay [21] it was 31.1%; in [22], 9.4%; in [23], 27%; in assay [24], 64.8%. The IC50 in the assay on L1210 [4] was greater than 5000 nM; in the assay on MDR, 400 nM; with RKO, greater than 3000 nM; in the assay on P388 [14] it was greater than 5000 nM; in the assay on P388 [16], 40 nM; in assay [19], 10 nM.
